How the values were obtained:
[1] = target: T1, Excitatory amino acid transporter 3 (Homo sapiens, UniProt P43005); assay: Inhibition of human EAAT3 expressed in HEK293 cells assessed as inhibition of 3[H]-D-Aspartate uptake after 6 mins by scintillation counting method
T1 sequence (P43005 whole entry): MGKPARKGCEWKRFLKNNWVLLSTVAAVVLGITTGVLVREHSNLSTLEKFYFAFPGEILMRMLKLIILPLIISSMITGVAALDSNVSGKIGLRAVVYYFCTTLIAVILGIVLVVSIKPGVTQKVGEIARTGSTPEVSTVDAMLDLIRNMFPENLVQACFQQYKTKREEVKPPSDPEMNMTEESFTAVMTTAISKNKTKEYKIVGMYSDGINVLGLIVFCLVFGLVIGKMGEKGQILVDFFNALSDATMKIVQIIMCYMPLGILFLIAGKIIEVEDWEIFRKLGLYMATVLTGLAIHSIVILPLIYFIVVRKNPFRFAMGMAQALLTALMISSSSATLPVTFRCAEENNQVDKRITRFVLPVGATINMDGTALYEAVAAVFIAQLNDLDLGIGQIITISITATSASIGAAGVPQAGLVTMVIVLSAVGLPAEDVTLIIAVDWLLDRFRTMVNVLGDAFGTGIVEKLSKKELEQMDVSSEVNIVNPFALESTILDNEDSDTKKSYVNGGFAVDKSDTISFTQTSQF
Procedure, shortened: (§1)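 HEK293 cell lines expressing EAAT1, EAAT2 or EAAT3 were cultured and assayed for [³H]-D-aspartate uptake, following an earlier published protocol. Inhibition is reported as IC50 in μM, with pIC50 ± SEM.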

[2] = target: Excitatory amino acid transporter 1 (Homo sapiens, UniProt P43003); assay: Inhibition of human EAAT1 expressed in HEK293 cells assessed as inhibition of 3[H]-D-Aspartate uptake after 6 mins by scintillation counting method; procedure, shortened: as §1
[3] = target: Excitatory amino acid transporter 2 (Homo sapiens, UniProt P43004); assay: Inhibition of human EAAT2 expressed in HEK293 cells assessed as inhibition of 3[H]-D-Aspartate uptake after 6 mins by scintillation counting method; procedure, shortened: as §1
Chain of Excitatory amino acid transporter 2 (P43004 whole entry): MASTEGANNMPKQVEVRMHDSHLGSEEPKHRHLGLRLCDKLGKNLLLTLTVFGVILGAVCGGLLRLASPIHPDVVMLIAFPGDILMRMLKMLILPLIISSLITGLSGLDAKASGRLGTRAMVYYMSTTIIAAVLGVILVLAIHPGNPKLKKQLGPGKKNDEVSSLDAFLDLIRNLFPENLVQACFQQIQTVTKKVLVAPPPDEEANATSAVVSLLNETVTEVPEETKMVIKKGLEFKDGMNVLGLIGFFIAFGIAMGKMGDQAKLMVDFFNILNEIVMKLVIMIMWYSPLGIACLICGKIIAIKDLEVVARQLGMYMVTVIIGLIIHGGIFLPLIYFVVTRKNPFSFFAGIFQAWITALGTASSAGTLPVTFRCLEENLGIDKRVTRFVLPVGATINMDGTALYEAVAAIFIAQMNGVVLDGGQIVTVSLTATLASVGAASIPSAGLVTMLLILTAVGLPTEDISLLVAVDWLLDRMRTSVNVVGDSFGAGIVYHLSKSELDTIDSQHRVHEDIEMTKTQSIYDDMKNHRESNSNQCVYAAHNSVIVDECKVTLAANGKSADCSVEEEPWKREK

Chain of Excitatory amino acid transporter 1 (P43003 whole entry): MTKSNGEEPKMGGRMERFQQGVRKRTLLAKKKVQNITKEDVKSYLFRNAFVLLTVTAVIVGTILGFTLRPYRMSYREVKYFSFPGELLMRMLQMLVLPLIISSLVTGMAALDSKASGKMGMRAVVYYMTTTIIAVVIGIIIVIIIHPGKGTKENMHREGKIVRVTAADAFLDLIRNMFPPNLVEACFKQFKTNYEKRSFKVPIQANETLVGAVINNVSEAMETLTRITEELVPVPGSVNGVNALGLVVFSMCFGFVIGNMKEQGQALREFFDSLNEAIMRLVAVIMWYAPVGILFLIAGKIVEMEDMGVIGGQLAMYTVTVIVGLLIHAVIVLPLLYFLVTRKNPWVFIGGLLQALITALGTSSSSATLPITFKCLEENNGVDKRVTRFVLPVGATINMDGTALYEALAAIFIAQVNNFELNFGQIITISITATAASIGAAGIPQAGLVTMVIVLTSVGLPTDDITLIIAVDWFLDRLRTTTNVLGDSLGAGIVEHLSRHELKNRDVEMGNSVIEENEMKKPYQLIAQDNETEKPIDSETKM

| IC50 [1] [µM] | IC50 [2] [µM] | IC50 [3] [µM] | SMILES |
| --- | --- | --- | --- |
| > 100 | > 100 | > 100 | N#CC1C(=N)OC2=C(C(=O)CN(C(=O)c3ccccc3)C2)C1c1ccccc1 (configuration not stated) |
| > 100 | > 100 | > 100 | N#CC1C(=N)OC2=C(C(=O)CN(c3ccccc3)C2)C1c1ccccc1 (configuration not stated) |
|  | > 300 |  | CC1(C)C2=C(CC(c3ccccc3)CC2=O)OC(=N)C1C#N (configuration not stated) |

Source: BindingDB's records for doi:10.1021/jm300345z (University of Copenhagen, 2012)
